Common to all, as to format: functional
One test has as its system Escherichia coli. The test can be described thus: Minimum inhibitory concentration against Escherichia coli.
The test system of the next test is Mus musculus. The test can be described thus: In vivo effective dose against Pasteurella multocida infection in mouse. In outline:
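Mice infected with P. multocida serotype 5A. Subcutaneous dosing 0.5 h post-infection at 5 to 80 mg/kg. ED50 calculated from the number of mice surviving four days after infection.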

The test system of a further test is Pasteurella multocida. The test is described as follows: Minimum inhibitory concentration against Pasteurella multocida. In outline:
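P. multocida strain 59A0067 (turkey origin), grown overnight on BHI plates; colonies in saline at OD625 0.09 (0.5 McFarland), diluted 1:100 in BHI broth. Two-fold serial dilutions in BHI microdilution, about 5×10⁵ cfu/mL final, 37 °C for 18 h. MIC is the lowest concentration with A600 ≤ 0.025.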

≈ marks a conversion by molar mass, not a printed value.

Usually MIC stands for the lowest concentration that inhibits growth of the organism. As usually defined, the ED50 is the midpoint of the dose-response relation. The low end stands for an effect at a small dose, the high end for a need for a large dose.

Regarding `CC[C@H]1OC(=O)[C@H](C)[C@@H](O[C@H]2C[C@@](C)(OC)[C@@](O)(CSC)[C@H](C)O2)[C@H](C)[C@@H](O[C@@H]2O[C@H](C)C[C@H](N(C)C)[C@H]2O)[C@](C)(O)C[C@@H](C)CN[C@H](C)[C@@H](O)[C@]1(C)O`, the MIC was 3.13 µg/mL (≈ 3.94 µM) with Escherichia coli and 0.1 µg/mL (≈ 0.126 µM) with Pasteurella multocida. In addition, the ED50 in the test with Mus musculus was 44 mg/kg.

As to `CC[C@H]1OC(=O)[C@H](C)[C@@H](O[C@H]2C[C@@](C)(OC)[C@@](O)(c3ccco3)[C@H](C)O2)[C@H](C)[C@@H](O[C@@H]2O[C@H](C)C[C@H](N(C)C)[C@H]2O)[C@](C)(O)C[C@@H](C)CN[C@H](C)[C@@H](O)[C@]1(C)O`, the MIC in the test with Escherichia coli was 1.56 µg/mL (≈ 1.95 µM); in the test on Pasteurella multocida, 0.2 µg/mL (≈ 0.25 µM). In the test on Mus musculus, this molecule showed an ED50 of 72 mg/kg.

Turning to `CC[C@H]1OC(=O)[C@H](C)[C@@H](O[C@H]2C[C@@](C)(OC)[C@@]3(CO3)[C@H](C)O2)[C@H](C)[C@@H](O[C@@H]2O[C@H](C)C[C@H](N(C)C)[C@H]2O)[C@](C)(O)C[C@@H](C)CN[C@H](C)[C@@H](O)[C@]1(C)O`, the values for the MIC with Escherichia coli and in the test with Pasteurella multocida were 1.56 µg/mL (≈ 2.09 µM) and under 0.1 µg/mL, respectively. In the test on Mus musculus, the ED50 was found to be 31 mg/kg.

Take `CC#C[C@@]1(O)[C@H](C)O[C@@H](O[C@H]2[C@H](C)[C@@H](O[C@@H]3O[C@H](C)C[C@H](N(C)C)[C@H]3O)[C@](C)(O)C[C@@H](C)CN(C)[C@H](C)[C@@H](O)[C@](C)(O)[C@@H](CC)OC(=O)[C@@H]2C)C[C@@]1(C)OC`: the values for the MIC against Escherichia coli and against Pasteurella multocida were 1.56 µg/mL (≈ 1.98 µM) and 0.2 µg/mL (≈ 0.254 µM), respectively. In the test on Mus musculus, this molecule displayed a median effective dose (ED50) of 42 mg/kg.

The values above are taken from ChEMBL document CHEMBL1136530, “Synthesis, stereochemical assignment and biological activity of a novel series of C-4" modified aza-macrolides” (2003).
